ABHD5 PLIN5 PPI – blocks binding of human ABHD5 to perilipin-5; Q00G26+Q8WTS1; Split G. princeps luciferase complementation, luminescence, 4 h; inhibition, % at 4 µM; 0.78% of 360,000 active; AID 602281;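 active = inhibition above the mean inhibition across every tested compound plus 3 SD, cut at about 22% in these data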
B2AR ag – agonists of human beta-2 adrenergic receptor inducing internalization; response, % (test concentration not listed); P07550; AID 504454; Am2.2-beta2AR cells, FAP receptor internalization, flow cytometry; 0.43% of 340,000 active;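 active = response above a set limit, near 3 SD of response in nonfluorescent compounds, cut at about 42% in these data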
MBD2 DNA inh – MBD2-methylated oligo binding inhibition; Q9UBB5; TR-FRET, MBD2 binding to methylated oligonucleotide; inhibition, % at 4.4 µM; 0.31% of 370,000 active; AID 686964; in the data active = inhibition above about 13%
Arrestin-AP2 inh – human beta-arrestin and AP2 interaction inhibition; FITC-arrestin peptide / GST-AP2 beads, flow cytometry; AP2 beta2 appendage carries R879A mutation; 0.31% of 340,000 active; AID 504490; inhibition, % at 10 µM;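 active = inhibition above a set limit, near 3 SD of compounds lacking own fluorescence, cut at about 54% in these data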
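Test system: GST-tagged AP2 beta2-adaptin appendage (R879A) on 4 µm glutathione beads; also added: fluorescein-tagged arrestin peptide at 50 nM final; timing: 12 min plus 1 h, RT; signal: flow cytometry, FL1 (488/535 nm); read-out: percent drop in bead-associated FITC signal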
Rin1 Abl inh – human Rin1-Abl interaction inhibition. P00519+Q13671. TR-FRET Rin1/Abl binding, biochemical. inhibition, % at 7.35 µM. 0.4% of 360,000 active; in the data active = inhibition above about 5%, passing the limit was not always enough
UHRF1 MBD2 ctr – human UHRF1 methylated DNA binding inhibitors; 0.75% of 370,000 active; inhibition, % at 4.4 µM; UHRF1 binding to methylated oligo, TR-FRET; Q96T88; in the data active = inhibition above about 21%;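 also: UHRF1 SRA domain binding a hemimethylated CpG hairpin DNA probe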
Target sequence (Q96T88 whole entry, looked up, the tested form may be a part): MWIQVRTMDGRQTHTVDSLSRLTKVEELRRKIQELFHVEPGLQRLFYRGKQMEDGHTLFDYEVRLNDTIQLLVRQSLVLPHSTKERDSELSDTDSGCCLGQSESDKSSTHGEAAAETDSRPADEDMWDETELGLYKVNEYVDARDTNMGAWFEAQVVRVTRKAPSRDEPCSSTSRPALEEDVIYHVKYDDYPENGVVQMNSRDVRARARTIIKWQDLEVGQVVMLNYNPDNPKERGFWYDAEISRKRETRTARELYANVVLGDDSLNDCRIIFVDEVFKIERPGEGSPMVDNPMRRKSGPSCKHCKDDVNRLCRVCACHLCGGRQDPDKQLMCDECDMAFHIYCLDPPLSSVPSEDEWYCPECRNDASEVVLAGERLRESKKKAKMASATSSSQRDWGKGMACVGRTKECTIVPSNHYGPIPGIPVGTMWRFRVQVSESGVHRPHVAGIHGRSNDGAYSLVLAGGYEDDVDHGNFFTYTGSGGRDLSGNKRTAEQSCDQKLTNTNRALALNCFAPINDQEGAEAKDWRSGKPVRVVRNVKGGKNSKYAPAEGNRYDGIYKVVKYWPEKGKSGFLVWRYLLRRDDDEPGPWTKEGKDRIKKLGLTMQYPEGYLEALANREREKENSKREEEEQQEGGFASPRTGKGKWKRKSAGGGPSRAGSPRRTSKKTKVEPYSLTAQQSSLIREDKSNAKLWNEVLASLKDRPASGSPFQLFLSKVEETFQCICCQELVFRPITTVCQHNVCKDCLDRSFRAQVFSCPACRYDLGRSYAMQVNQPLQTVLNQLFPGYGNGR
Hits are given with their value; . = inactive; / = not tested or not shown. Sampled rows, rich in hits. Any-hit rate of the full collection: about 2.5%.

SMILES | ABHD5 PLIN5 PPI | B2AR ag | MBD2 DNA inh | Arrestin-AP2 inh | Rin1 Abl inh | UHRF1 MBD2 ctr
COCCCNC(=O)C[C@H]1C[C@@]2(C(=O)OC)C(=C[C@H](C(C)C)O[C@@H]2C2CC2)N(CCC2=CCCCC2)C1=O | / | / | . | / | / | .
CC(=O)c1ccc2noc(-c3cccc(F)c3)c2c1 | 22 | . | . | . | . | .
O=c1ccsn1Cc1ccccc1 | 82 | . | . | . | . | .
O=C(O)CCCNC(=O)/C=C/c1ccco1 | . | . | . | . | . | 58
O=C(c1cc(COc2ccc(F)cc2Cl)on1)N1C[C@H]2CC[C@H]1C2 | . | . | . | . | . | .
Cc1ccc(C)c(OCCn2ccnc2)c1 | . | . | / | . | 10 | /
CCOC(=O)CNC(=O)CSc1nnc(-c2ccc(C(C)(C)C)cc2)n1-c1ccc(Cl)cc1 | / | / | . | / | / | .
CC[C@@H]1/C(=C/c2ccccc2)N2C(=O)C[C@@H](c3ccccc3)N=C2N1Cc1ccc(OC)cc1OC | / | / | . | / | / | .
COc1ccc2[nH]c3c(C)c4ccncc4c(C)c3c2c1 | . | . | 32.6 | . | . | 35.6
CC(C)OC(=O)c1sc2nc(-c3ccccc3)ccc2c1N | . | . | . | . | . | .
Cc1n[nH]c(C)c1S(=O)(=O)NCCc1ccccc1 | / | / | . | / | / | .
Cc1ccc2nc(N(CCCN(C)C)C(=O)c3ccc4c(c3)CCCC4)sc2c1 | 22.1 | . | . | . | . | .
N/C(=N\OC(=O)/C=C/c1ccccc1)c1ccccn1 | . | . | . | . | . | 24
O=C(Cn1nnc(-c2ccccc2)n1)Nc1cccc(S(=O)(=O)N2CCOCC2)c1 | . | . | . | . | . | 29
COc1ccc(C(C)=O)c2c1OCCO2 | . | . | . | . | . | 54
Cc1nc2cc(C(=O)N3CCN(C(=O)C(Cl)Cl)CC3)ccc2n1C1CCCC1 | / | / | . | / | / | .
C#CCOCCOCCOCCNc1nc(N2CCN(C(=O)CCCCCCCCCCNC(=O)[C@H]([C@@H](C)CC)n3cc(CCCCCN)nn3)CC2)nc(N2CCN(C(=O)CCCCCCCCCCNC(=O)[C@H](CO)n3cc(CCCCCN)nn3)CC2)n1 | 39 | . | / | . | . | /
COc1cc(/C=C2/C(=O)NN(c3ccc(Cl)cc3)C2=O)ccc1OC(=O)c1ccco1 | . | . | . | . | . | .
C=CCN=C1NC(c2ccc(Cl)cc2)C(C(=O)OC)=C(C)N1Cc1cccc(C(F)(F)F)c1 (centres undefined) | / | / | . | / | / | .
OCCOCCOc1ccc(-c2nn[nH]n2)cc1 | . | . | . | . | . | 23.6
CN(C)S(=O)(=O)N1CCN(CC(=O)Nc2ccc(Br)cc2)CC1 | . | . | . | . | . | 22
Cc1cccc(-c2cccc3c4c([nH]c23)[C@@H]2C[C@H](N(C)C(=O)Nc3ccccc3C)[C@H]([C@H](C)O)C(=O)N2CC4)c1 | / | / | . | / | / | .
CC(=O)Nc1ccc(S(=O)(=O)N2CCC(NC(=O)C(Cc3cccn3C)NC(C)=O)CC2)cc1 (centres undefined) | 22.7 | . | . | . | . | .
CCCCNc1c(-c2cccc(-c3ccc(OC)cc3)c2)nc2ccc(C)cn12 | . | 49.2 | . | . | . | .
CCOC(=O)C1=C(COC(=O)c2ccccc2[N+](=O)[O-])NC(=O)NC1C (centres undefined) | . | . | . | . | . | .
SMILES | ABHD5 PLIN5 PPI | B2AR ag | MBD2 DNA inh | Arrestin-AP2 inh | Rin1 Abl inh | UHRF1 MBD2 ctr
CC(C)(C)OC(=O)NCc1ccccc1/C=C/S(=O)(=O)NCCc1ccccc1 | / | / | . | / | / | .
CC(COc1cccc(C(F)(F)F)c1)CN1CCC(C(O)(c2ccccc2)c2ccccc2)CC1 (centres undefined) | / | / | . | / | / | .
O=C1C=C(O)CC(c2ccco2)C1 (centres undefined) | . | . | . | . | . | 36
COc1ccc2sc(N(CCCN(C)C)C(=O)c3ccc(S(=O)(=O)N4CCCc5ccccc54)cc3)nc2c1 | . | 53.0 | . | . | . | .
C/C(=N\NC(=O)Cc1cc(=O)[nH][nH]1)c1ccc([N+](=O)[O-])cc1 | / | / | . | / | / | .
CCN1C/C(=C/c2ccc(N3CCOCC3)cc2)C(=O)/C(=C/c2ccc(N3CCOCC3)cc2)C1 | 58.4 | . | . | . | . | .
O=C(NCCc1cccnc1)C1CCC(=O)N(CCc2cccc(F)c2)C1 (centres undefined) | 22 | . | . | . | . | .
CCn1c(NC(=O)c2ccccc2)nc2ccccc21 | . | . | . | . | . | .
CC(=O)Nc1ccc(S(=O)(=O)NCCNS(=O)(=O)c2ccc(NC(C)=O)cc2)cc1 | . | . | . | . | . | .
COc1cc2c(OC(C)=O)c3c(c(-c4ccc5c(c4)OCO5)c2cc1OC)C(=O)OC3 | . | 59 | . | . | . | .
CC(C)CNC1CS(=O)(=O)CC1O (centres undefined) | . | . | . | . | . | 22
Cc1nc2sc3c(c2c(=O)n1NC(=O)CCBr)CCCC3 | . | . | . | 61.8 | . | .
CCOC(=O)c1[nH]ncc1CN1CCCC(C(=O)c2ccc(SC)cc2)C1 (centres undefined) | . | . | . | . | . | .
CN(C)CCC(c1ccccc1)c1ccccn1 (centres undefined) | . | . | . | . | . | .
Cc1ccc(NC(=O)CN2C(=O)N/C(=C/c3ccc(C)s3)C2=O)cc1 | . | . | . | . | . | .
CCOc1ccc(/C=C2\CCC(C3CCCC3)C2=O)cc1 (centres undefined) | . | . | . | . | . | .
CCO/C=C/C(=O)N(C)CCC#N | . | . | . | . | . | 100
Cc1c(Br)c(=O)oc2c(Br)c(O)c(O)cc12 | . | . | . | . | . | 31
Cc1ccc(OCCOc2ccc(Cl)cc2Cl)c(Br)n1 | / | / | . | / | / | .
O=C(NNC(=O)c1cc(Br)ccc1O)c1csc(N2CCOCC2)n1 | . | . | / | . | 10 | /
CCCCn1c(N)c(N(CCOC)C(=O)c2ccc(C)o2)c(=O)[nH]c1=O | . | . | . | . | . | 22.2
COC(=O)c1cc(NC(=O)NC2CCCCN(Cc3cccc(Cl)c3)C2=O)cc(C(=O)OC)c1 (centres undefined) | / | / | . | / | / | .
O=C(Nc1ccc(F)cc1)Nc1c(-c2ccc(F)cc2)nc2ncccn12 | / | / | . | / | / | .
CC(COc1cccc(F)c1)CN1CCC(C(O)(c2ccccc2)c2ccccc2)CC1 (centres undefined) | / | / | . | / | / | .
CCS(=O)(=O)NCC(c1cccnc1)N1CCN(c2ccc(OC)cc2)CC1 (centres undefined) | . | . | . | . | . | 21.9
CCOC(=O)C1=C(COC(=O)c2ccc(C)s2)NC(=O)NC1C (centres undefined) | . | . | . | . | . | .
CN(CC(=O)N1CCCCC1)S(=O)(=O)c1ccc(Cl)cc1 | . | . | . | . | . | .
C/C(C/C(C)=C1/SC(=S)NC1=O)=C1\SC(=S)NC1=O | . | . | 18 | . | . | 45
O=C(Nc1ccc(F)c(F)c1)C1CCN(S(=O)(=O)c2cccs2)CC1 | . | . | . | . | . | 31
CCCCNc1cc(=O)n(C)c(=O)n1C | . | . | . | . | . | .

Assay outcomes from PubChem.
